Results on 21 molecules are retold here after ChEMBL document CHEMBL2412959, “Investigations on synthesis and structure elucidation of novel [1,2,4]triazolo[1,2-a]pyridazine-1-thiones and their inhibitory activity against inducible nitric oxide synthase” (Bioorg Med Chem, 2013).

The nature of series [1]: Cytotoxicity against rat RINm5F cells at 39 to 78 uM by MTT assay. The format is cell-based. In a few lines: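 RIN5F rat insulinoma cells, 1×10^5 per well, cytokine-induced and compound-treated as for the NO assay. After supernatant removal, medium was replaced with fresh medium containing MTT (2.5 mg/mL in PBS) for 4 h at 37 °C. Formazan was dissolved in DMSO. Viability is expressed as percent of cytokine-stimulated cells without compound.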

For series [2], the target named is Nitric oxide synthase, inducible (Rattus norvegicus) (UniProt Q06518). Nature of the series: Inhibition of iNOS-mediated NO production in IL-1beta/IFNgamma-stimulated rat […] cells at 39 to 78 uM by Griess reaction. The procedure, abridged: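 Compounds were added from 62.5 mM DMSO stock at 78 and 39 μM (final 0.5% DMSO). Nitrite in supernatant was measured by Griess reagents, absorbance 550 nm, against a 0–100 μM nitrite standard. Aminoguanidine was the reference on each plate. n = 5–8.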
Sequence of Nitric oxide synthase, inducible (Rattus norvegicus) (Q06518 whole entry): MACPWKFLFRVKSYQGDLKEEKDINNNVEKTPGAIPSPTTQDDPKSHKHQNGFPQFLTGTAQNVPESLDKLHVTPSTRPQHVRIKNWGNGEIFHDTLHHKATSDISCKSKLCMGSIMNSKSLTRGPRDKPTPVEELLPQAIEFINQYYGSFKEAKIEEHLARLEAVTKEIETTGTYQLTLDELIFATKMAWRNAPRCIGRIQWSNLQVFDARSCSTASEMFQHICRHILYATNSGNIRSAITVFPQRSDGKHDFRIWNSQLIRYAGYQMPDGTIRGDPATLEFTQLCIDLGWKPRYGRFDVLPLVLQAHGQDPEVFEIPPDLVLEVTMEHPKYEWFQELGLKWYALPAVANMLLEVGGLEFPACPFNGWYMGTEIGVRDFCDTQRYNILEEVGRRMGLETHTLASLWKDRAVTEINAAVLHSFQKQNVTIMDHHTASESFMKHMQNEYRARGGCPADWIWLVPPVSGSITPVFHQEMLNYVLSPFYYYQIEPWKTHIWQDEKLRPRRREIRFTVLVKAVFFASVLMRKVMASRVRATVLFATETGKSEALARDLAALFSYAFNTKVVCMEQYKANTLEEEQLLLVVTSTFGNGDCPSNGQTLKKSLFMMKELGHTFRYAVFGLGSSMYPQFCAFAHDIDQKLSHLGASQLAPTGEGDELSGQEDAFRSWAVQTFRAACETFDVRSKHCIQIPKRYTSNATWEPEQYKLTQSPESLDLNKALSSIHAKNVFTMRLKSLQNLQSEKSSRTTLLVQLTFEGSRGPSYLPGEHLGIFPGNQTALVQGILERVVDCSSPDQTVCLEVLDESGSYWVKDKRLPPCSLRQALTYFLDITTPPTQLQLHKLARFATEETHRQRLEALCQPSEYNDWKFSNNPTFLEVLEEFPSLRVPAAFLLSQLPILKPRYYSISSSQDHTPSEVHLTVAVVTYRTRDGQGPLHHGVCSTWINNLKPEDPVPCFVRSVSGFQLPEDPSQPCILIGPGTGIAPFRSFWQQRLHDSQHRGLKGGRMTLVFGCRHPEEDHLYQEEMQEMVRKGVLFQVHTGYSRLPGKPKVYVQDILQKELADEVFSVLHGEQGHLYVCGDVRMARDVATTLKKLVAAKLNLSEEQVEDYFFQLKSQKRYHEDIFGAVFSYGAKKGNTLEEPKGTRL
(In general: The Griess reaction detects nitrite, a stable product of nitric oxide.)

Series [3] in a line: Chemical stability in DMSO assessed as compound precipitation after several weeks. It is filed as physicochemical.
Series [4] addresses Nitric oxide synthase, inducible (Rattus norvegicus, UniProt Q06518). Nature of the series: (§1) Inhibition of iNOS-mediated NO production in IL-1beta/IFNgamma-stimulated rat […] cells by Griess reaction. The procedure, abridged:
(§2)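 Same cytokine-stimulated RIN5F Griess assay (IL-1β 1 ng/mL, IFN-γ 10 ng/mL; nitrite at 550 nm, nitrite calibration). Concentrations were chosen per compound to span 10–90% inhibition, plus one or two outside this range. IC50 was obtained by linear regression of log concentration versus percent inhibition.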

Series [5] can be described thus: Chemical stability in DMSO assessed as compound precipitation after 7 days. It is filed as physicochemical. Conditions: 168 h.
Series [6] deals with Nitric oxide synthase, inducible (Rattus norvegicus) (UniProt Q06518). In words: Ratio of aminoguanidine IC50 to compound IC50 for iNOS-mediated NO production in IL-1beta/IFNgamma-stimulated rat […] cells by Griess reaction.
Series [7] has the same target. The series is described as §1. In a few lines: as §2

Broadly, the IC50 is the point on the concentration scale where inhibition reaches its midpoint. A low value points to higher potency.

Molecules are shown by their SMILES. Calls of active or inactive are those of the source. The calls are words filed in the database; no cut-off is given here.

Sequence of Nitric oxide synthase, inducible (Q06518 whole entry): as above

Turning to `COc1ccc(C2NC(=S)N3CCCCN23)cc1` (centres undefined), the Activity entry in series [1] is recorded as “Non-toxic”. The inhibition result in series [2] was “Active”. For the same molecule, the Stability result in series [3] is “Unstable”.
Consider `Oc1ccccc1C1NC(=S)N2CCCCN12` (centres undefined), for which, in series [1], the Activity result is “Non-toxic”. The molecule also gave an IC50 in series [4] of 70 µM. In series [3], the Stability entry is given as “Unstable”.
For the molecule `S=C1NC(c2cccc(Oc3ccccc3)c2)N2CCCCN12` (centres undefined), the Activity entry in series [1] was “Non-toxic”. The molecule also displayed an IC50 in series [4] of 40.2 µM. In series [3], the Stability result is reported as “Unstable”.
Turning to `N=C(N)NN` [PIMAGEDINE], in series [1], the Activity entry is listed as “Non-toxic”. Further, the IC50 in series [4] came to 132 µM.
Regarding `S=C1NC(/C=C/c2ccccc2)N2CCCCN12` (centres undefined), the Activity entry in series [1] is recorded as “Non-toxic”. This molecule had an IC50 in series [4] of 29.9 µM. The Stability result in series [5] is “Unstable”.
For the molecule `S=C1NC(c2ccccc2Cl)N2CCCCN12` (centres undefined), in series [1], the Activity entry is recorded as “Non-toxic”. In addition, the concentration for half-maximal inhibition (IC50) in series [4] stood at 63 µM. Moreover, the Stability result in series [3] is on record as “Unstable”.
On the same counts, the results for `S=C1NC(c2ccc(Cl)cc2)N2CCCCN12` (centres undefined) are “Non-toxic”, 57.6 µM and “Unstable”.
On the same counts, the results for `O=[N+]([O-])c1cccc(C2NC(=S)N3CCCCN23)c1` (centres undefined) are “Non-toxic”, 16.2 µM and “Unstable”.
On the same counts, the results for `O=[N+]([O-])c1ccc(C2NC(=S)N3CCCCN23)cc1` (centres undefined) are “Non-toxic”, 13.2 µM and “Unstable”.
For the molecule `Cc1ccccc1C1NC(=S)N2CCCCN12` (centres undefined), the Activity result in series [1] is given as “Non-toxic”. Besides, in series [4], the IC50 was 60.3 µM. In series [3], the Stability entry is “Unstable”.
With `S=C1NC(c2cccc(Cl)c2)N2CCCCN12` (centres undefined), the Activity result in series [1] is reported as “Non-toxic”. Also, in series [2], the inhibition result was “Active”. The Stability entry in series [3] is on record as “Unstable”.
As to `CN(C)c1ccc(C2NC(=S)N3CCCCN23)cc1` (centres undefined), in series [1], the Activity result is listed as “Non-toxic”. In series [4], this molecule showed an IC50 of 101 µM. In series [6], the Ratio IC50 was found to be 2. The Stability result in series [3] is “Unstable”.
On to `O=[N+]([O-])c1ccccc1C1NC(=S)N2CCCCN12` (centres undefined), for which, in series [1], the Activity result is recorded as “Non-toxic”. For the same molecule, in series [4], half-maximal inhibition (IC50) was put at 24.2 µM. The Stability entry in series [3] is “Unstable”.
As for `Cc1cccc(C2NC(=S)N3CCCCN23)c1` (centres undefined), in series [1], the Activity result was “Non-toxic”. Also, the inhibition entry in series [2] was “Active”. For the same molecule, the Stability result in series [3] is recorded as “Unstable”.
In the case of `O=[N+]([O-])c1ccccc1/C=C/C1NC(=S)N2CCCCN12` (centres undefined), the Activity result in series [1] is given as “Non-toxic”. The same molecule yielded a 50% inhibitory concentration (IC50) in series [4] of 9.81 µM. Further, the Ratio IC50 in series [6] was found to be 10. For the same molecule, the Stability entry in series [5] is on record as “Unstable”.
Regarding `Cc1ccc(C2NC(=S)N3CCCCN23)cc1` (centres undefined), the Activity result in series [1] is “Non-toxic”. The same molecule had an IC50 in series [4] of 53.2 µM. Further, the Stability entry in series [3] was “Unstable”.
As for `CC1NC(=S)N2CCCCN12` (centres undefined), the Activity result in series [1] is “Non-toxic”. Besides, the inhibition result in series [7] was “inactive”. In series [3], the Stability entry was “Unstable”.
As to `Oc1cccc(C2NC(=S)N3CCCCN23)c1` (centres undefined), the Activity entry in series [1] is recorded as “Non-toxic”. Also, the inhibition result in series [2] was “Active”. The Stability result in series [3] was “Unstable”.
Regarding `S=C1NC(Cc2ccccc2)N2CCCCN12` (centres undefined), the Activity entry in series [1] is “Non-toxic”. Moreover, in series [7], the inhibition entry was “inactive”. In addition, the Stability entry in series [3] is “Unstable”.
`Oc1ccc(C2NC(=S)N3CCCCN23)cc1` (centres undefined): the Activity entry in series [1] is “Non-toxic”. Besides, in series [2], the inhibition entry is “Active”. Also, the Stability entry in series [3] is recorded as “Unstable”.
On to `S=C1NC(c2ccccc2)N2CCCCN12` (centres undefined), for which the Activity entry in series [1] is listed as “Non-toxic”. Also, in series [2], the inhibition entry was “Active”. For the same molecule, the Stability entry in series [3] is on record as “Unstable”.
